Test results reported in ChEMBL document CHEMBL4308847, “Discovery, Structure-Activity Relationship, and Biological Characterization of a Novel Series of 6-((1 H-Pyrazolo[4,3- b]pyridin-3-yl)amino)-benzo[ d]isothiazole-3-carboxamides as Positive Allosteric Modulators of the Metabotropic Glutamate Receptor 4 (mGlu4)” (J Med Chem, 2018).

Tests used:
[1] = Fraction unbound in rat plasma after 4 hrs by equilibrium dialysis method; format: ADME, cell-free
[2] = Intrinsic clearance in human liver microsomes at 1 uM preincubated for 5 mins followed by NADPH addition measured up to 45 mins by LC-MS/MS analysis; format: ADME, Microsome; conditions: read-out: CLH
Method in brief: (§1)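 Intrinsic and predicted hepatic clearance derived from liver microsome incubations.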

[3] = target: T1, Metabotropic glutamate receptor 4 (Homo sapiens, UniProt Q14833); assay: (§2) Positive allosteric modulation of human mGlu4 receptor expressed in CHO cells co-expressing Gqi5 assessed as increase in glutamate-induced calcium mobilization preincubated for 142 secs followed by EC20 glutamate addition and measured after 147 secs by Fluo-4-AM dye based fluorescence assay relative to control; format: functional, cell-based
T1 sequence (Q14833 whole entry): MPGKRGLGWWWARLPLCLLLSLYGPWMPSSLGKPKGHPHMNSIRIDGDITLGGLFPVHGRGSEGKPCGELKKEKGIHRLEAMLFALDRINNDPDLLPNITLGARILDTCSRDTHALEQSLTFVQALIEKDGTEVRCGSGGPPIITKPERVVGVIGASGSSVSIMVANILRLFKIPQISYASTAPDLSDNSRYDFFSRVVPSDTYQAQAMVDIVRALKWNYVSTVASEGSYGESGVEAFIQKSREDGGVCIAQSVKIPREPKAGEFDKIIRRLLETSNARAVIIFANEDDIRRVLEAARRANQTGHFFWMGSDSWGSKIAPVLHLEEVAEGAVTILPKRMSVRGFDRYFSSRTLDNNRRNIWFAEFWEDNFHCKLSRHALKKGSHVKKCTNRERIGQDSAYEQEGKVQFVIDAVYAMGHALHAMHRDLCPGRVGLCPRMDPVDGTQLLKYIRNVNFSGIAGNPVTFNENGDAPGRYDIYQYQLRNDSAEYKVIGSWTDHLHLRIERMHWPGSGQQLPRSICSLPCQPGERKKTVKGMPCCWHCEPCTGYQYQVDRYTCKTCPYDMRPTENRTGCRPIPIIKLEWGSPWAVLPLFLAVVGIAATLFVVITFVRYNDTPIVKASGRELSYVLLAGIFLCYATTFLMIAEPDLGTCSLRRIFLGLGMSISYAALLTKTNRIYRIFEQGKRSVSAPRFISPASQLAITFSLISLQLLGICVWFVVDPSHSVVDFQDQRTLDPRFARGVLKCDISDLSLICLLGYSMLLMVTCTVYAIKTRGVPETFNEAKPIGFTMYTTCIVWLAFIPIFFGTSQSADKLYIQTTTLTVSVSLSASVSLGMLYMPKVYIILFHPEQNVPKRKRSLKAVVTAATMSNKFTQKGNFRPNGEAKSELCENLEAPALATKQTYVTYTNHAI
Method in brief: (§3)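 CHO cells expressing human mGlu4 and Gqi5, plated at 30,000 cells/well and grown overnight at 37 °C, 5% CO2. Cells were loaded with 1 μM Fluo-4 AM for 45 min at 37 °C in HBSS/20 mM HEPES/2.5 mM probenecid. Compounds were run as 10-point, 1:3 dilution series. After 142 s, EC20 glutamate was added; 147 s later, EC80 glutamate. Fluorescence was normalized to the maximal glutamate response. EC50 and %Glu Max were fitted by four-parameter logistic, with maximum normalized to PHCCC.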

[4] = Intrinsic clearance in rat liver microsomes at 1 uM preincubated for 5 mins followed by NADPH addition measured up to 45 mins by LC-MS/MS analysis; format: ADME, Microsome; conditions: read-out: CLH; method in brief: as §1
[5] = Fraction unbound in human plasma after 4 hrs by equilibrium dialysis method; format: ADME, cell-free
[6] = target: T1, Metabotropic glutamate receptor 4; assay: as §2, with “subsequent EC80 glutamate addition” for “measured”, “assay” for “assay relative to control”; format: functional, cell-based; method in brief: as §3
[7] = target: Metabotropic glutamate receptor 4 (Rattus norvegicus) (UniProt P31423); assay: Positive allosteric modulation of rat mGlu4 receptor expressed in HEK cells co-expressing GIRK1/2 assessed as increase in glutamate-induced thallium flux preincubated for 140 secs followed by glutamate addition and measured after 2.5 mins by FluoZin-2-AM dye based fluorescence assay relative to control; format: cell-based
Sequence of Metabotropic glutamate receptor 4 (Rattus norvegicus) (P31423 whole entry): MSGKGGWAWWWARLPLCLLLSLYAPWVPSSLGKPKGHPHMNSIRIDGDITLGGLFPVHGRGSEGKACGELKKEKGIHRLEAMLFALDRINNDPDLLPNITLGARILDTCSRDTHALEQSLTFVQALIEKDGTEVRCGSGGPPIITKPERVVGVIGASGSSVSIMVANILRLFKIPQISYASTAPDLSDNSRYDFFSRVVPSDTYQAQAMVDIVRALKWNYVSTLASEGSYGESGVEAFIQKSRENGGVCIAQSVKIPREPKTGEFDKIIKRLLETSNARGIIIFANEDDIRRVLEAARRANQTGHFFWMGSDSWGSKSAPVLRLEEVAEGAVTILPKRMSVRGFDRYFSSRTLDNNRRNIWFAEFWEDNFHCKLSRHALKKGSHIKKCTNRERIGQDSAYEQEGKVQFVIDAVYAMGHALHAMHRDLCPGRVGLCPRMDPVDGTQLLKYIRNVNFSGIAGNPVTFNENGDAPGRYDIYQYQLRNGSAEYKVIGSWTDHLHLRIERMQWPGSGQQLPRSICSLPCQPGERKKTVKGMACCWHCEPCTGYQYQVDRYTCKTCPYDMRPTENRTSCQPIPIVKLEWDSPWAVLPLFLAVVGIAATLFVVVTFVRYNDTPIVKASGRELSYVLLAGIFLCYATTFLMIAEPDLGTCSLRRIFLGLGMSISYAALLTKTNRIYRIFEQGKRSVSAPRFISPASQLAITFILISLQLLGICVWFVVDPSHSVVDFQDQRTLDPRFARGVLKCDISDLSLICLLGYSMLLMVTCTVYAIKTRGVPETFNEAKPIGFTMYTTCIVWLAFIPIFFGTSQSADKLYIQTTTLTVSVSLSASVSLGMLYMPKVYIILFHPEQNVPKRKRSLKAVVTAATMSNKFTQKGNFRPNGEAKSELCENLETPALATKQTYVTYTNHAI
Method in brief: (§4)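 HEK cells co-expressing rat mGlu4 and GIRK1/2 were loaded for 1 h at room temperature with FluoZin-2 AM (330 nM final) in HBSS/20 mM HEPES pH 7.4. Compound was incubated 140 s, then thallium buffer with or without agonist was added. Reading continued for 2.5 min at room temperature. Potency was fitted by four-parameter logistic.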

[8] = target: Metabotropic glutamate receptor 4 (Rattus norvegicus, UniProt P31423); assay: Positive allosteric modulation of rat mGlu4 receptor expressed in HEK cells co-expressing GIRK1/2 assessed as increase in glutamate-induced thallium flux preincubated for 140 secs followed by glutamate addition and measured after 2.5 mins by FluoZin-2-AM dye based fluorescence assay; format: cell-based; method in brief: as §4
Sequence of Metabotropic glutamate receptor 4 (Rattus norvegicus, UniProt P31423) (P31423 whole entry): as above

[9] = target: T2, Cytochrome P450 1A2 (Homo sapiens, UniProt P05177); assay: Inhibition of CYP1A2 in human liver microsomes using phenacetin as substrate preincubated for 15 mins followed by substrate addition and measured after 8 mins by LC-MS/MS analysis; format: ADME
T2 sequence (P05177 whole entry): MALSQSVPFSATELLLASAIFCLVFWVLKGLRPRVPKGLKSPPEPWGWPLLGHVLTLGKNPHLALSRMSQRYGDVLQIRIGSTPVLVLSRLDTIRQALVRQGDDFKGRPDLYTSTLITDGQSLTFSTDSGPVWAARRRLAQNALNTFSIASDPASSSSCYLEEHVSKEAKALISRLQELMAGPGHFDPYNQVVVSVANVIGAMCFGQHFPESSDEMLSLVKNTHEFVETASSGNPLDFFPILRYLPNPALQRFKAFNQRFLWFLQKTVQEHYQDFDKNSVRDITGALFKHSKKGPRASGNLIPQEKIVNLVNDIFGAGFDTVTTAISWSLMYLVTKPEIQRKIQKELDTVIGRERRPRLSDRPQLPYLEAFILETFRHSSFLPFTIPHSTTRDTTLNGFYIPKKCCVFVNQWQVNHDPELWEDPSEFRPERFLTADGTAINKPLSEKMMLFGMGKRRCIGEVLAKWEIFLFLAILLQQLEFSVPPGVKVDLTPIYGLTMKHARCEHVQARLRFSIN
Method in brief: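 IC50 for CYP1A2 inhibition determined in human liver microsomes using specific probe substrate-metabolite pairs.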

[10] = Clearance in rat administered as iv cassette dose; format: ADME, organism-based; conditions: in vivo
Method in brief: (§5)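 IV cassette in male Sprague-Dawley rats (~300 g, n = 1 per experiment), cannulated in carotid artery and jugular vein and acclimated about one week. Plasma clearance, Vss, t1/2 and MRT were derived.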

[11] = Half life in rat administered as iv cassette dose; format: ADME, organism-based; conditions: in vivo; method in brief: as §5

SMILES | fraction unbound at 4 h [1] | CLint scaled at 1 µM [2] | %max [3] | CLint scaled at 1 µM [4] | fraction unbound at 4 h [5] | EC50 [6] | %max [7] | EC50 [8] | IC50 [9] | clearance [10] | half-life [11]
CCc1nsc2cc(Nc3n[nH]c4cccnc34)ccc12 | 0.03 | 35.4 mL/min/kg | 77% | 127 mL/min/kg | 0.035 | 40 nM |  |  |  |  | 
CCCC(C)c1noc2cc(Nc3n[nH]c4cccnc34)ccc12 (stereo not drawn) |  |  | 92% |  |  | 117 nM |  |  |  |  | 
CCC(CC)c1noc2cc(Nc3n[nH]c4nccnc34)ccc12 |  |  | 106% |  |  | 98 nM |  |  |  |  | 
CC(C)(C)c1nsc2cc(Nc3n[nH]c4cccnc34)ccc12 |  |  | 64% |  |  | 324 nM |  |  |  |  | 
Cc1noc2ccc(Nc3n[nH]c4cccnc34)cc12 | 0.058 | 14.8 mL/min/kg | 91% | 31.8 mL/min/kg | 0.062 | 75.9 nM | 105% | 95.5 nM | < 100 nM |  | 
CCc1nsc2cc(Nc3n[nH]c4ncccc34)ccc12 |  |  | 57% |  |  | 102 nM |  |  |  |  | 
O=C(c1nsc2cc(Nc3n[nH]c4cccnc34)ccc12)N1CCC(F)(F)C1 |  |  | 92% |  |  | 331 nM |  |  |  |  | 
c1cnc2c(Nc3ccc4c(C5CC5)nsc4c3)n[nH]c2n1 | 0.008 | 41.2 mL/min/kg | 73% | 59.4 mL/min/kg | 0.012 | 68 nM |  |  | 700 nM |  | 
Cc1noc2ccc(Nc3n[nH]c4ncc(F)cc34)cc12 | 0.044 | 23.6 mL/min/kg | 54% | 39.3 mL/min/kg | 0.054 | 219 nM | 121% | 190 nM | 500 nM |  | 
Cc1noc2c(F)cc(Nc3n[nH]c4nccnc34)cc12 |  |  | 70% |  |  | 22.9 nM |  |  |  |  | 
O=C(C1CC1)N1CCC(c2nsc3cc(Nc4n[nH]c5cccnc45)ccc23)CC1 |  |  | 111% |  |  |  |  |  |  |  | 
CC1CC(C)CN(C(=O)c2nsc3cc(Nc4n[nH]c5cccnc45)ccc23)C1 (stereo not drawn) |  |  | 63% |  |  | 447 nM |  |  |  |  | 
c1cnc2c(Nc3ccc4c(C5CCCC5)noc4c3)n[nH]c2c1 | 0.007 | 30.7 mL/min/kg | 87.6% | 398 mL/min/kg | 0.01 | 723 nM | 97.9% | 680 nM | 1200 nM | 62.1 mL/min/kg | 1.67 h
CCC(CC)c1noc2cc(Nc3n[nH]c4ncccc34)ccc12 |  |  | 97% |  |  | 525 nM |  |  |  |  | 
CC1CCN(C(=O)c2nsc3cc(Nc4n[nH]c5cccnc45)ccc23)CC1 |  |  | 80% |  |  | 398 nM |  |  |  |  | 
CCc1noc2cc(Nc3n[nH]c4cccnc34)ccc12 | 0.037 | 69.9 mL/min/kg | 72% | 204 mL/min/kg | 0.027 | 1350 nM |  |  | < 100 nM |  | 
c1cnc2c(Nc3ccc4c(C5CC5)nsc4c3)n[nH]c2c1 | 0.014 | 28.9 mL/min/kg | 76% | 176 mL/min/kg | 0.009 | 81 nM |  |  | 400 nM |  | 
CCC(CC)c1noc2cc(Nc3n[nH]c4cccnc34)ccc12 | 0.019 | 84.2 mL/min/kg | 92% | 488 mL/min/kg | 0.009 | 129 nM |  |  | 1000 nM |  | 
CC(F)(F)c1noc2cc(Nc3n[nH]c4cccnc34)ccc12 | 0.017 | 24.6 mL/min/kg | 58.8% | 11 mL/min/kg | 0.003 | 678 nM | 83.8% | 1600 nM | 500 nM | 27.8 mL/min/kg | 1.51 h
